Results gathered from unrelated publications.
Lines come from different studies, so protocols differ.
Organism: Staphylococcus aureus
Observed: microbial growth

Cc1ccc2[nH]nc(-c3nnc(Nc4ccc(O)cc4)s3)c2c1 — MIC (ATCC29213): 18.3 µg/mL
CC(=O)c1ccc2cc(S(=O)(=O)Nc3ccc(Br)cc3)ccc2c1 — MIC (broth dilution; ATCC25923): 20000 µg/mL
CC[C@H]1OC(=O)[C@H](C)[C@@H](O[C@H]2C[C@@](C)(OC)[C@@H](O)[C@H](C)O2)[C@H](C)[C@@H](O[C@@H]2O[C@H](C)C[C@H](N(C)C)[C@H]2O)[C@](C)(O)C[C@@H](C)/C(=N\OCOCCOC)[C@H](C)[C@@H](O)[C@]1(C)O — MIC (agar dilution; ATCC25923): 2 µg/mL
CCCCCCC#Cc1cncc(-c2nnc(SCc3ccc(Cl)cc3)n2CCCN)c1 — MIC (broth dilution; MRSA): 4 to 8 µg/mL
Cc1ccc2[nH]nc(-c3nnc(Nc4ccc(F)cc4)s3)c2c1 — MIC (ATCC29213): 18.3 µg/mL
CCCCCCC#Cc1cncc(-c2nnc(SCc3ccc([N+](=O)[O-])cc3)n2CCCN)c1 — MIC (broth dilution; MRSA): 8 µg/mL
CN[C@H](CC(C)C)C(=O)N[C@H]1C(=O)N[C@@H](CC(N)=O)C(=O)N[C@H]2C(=O)N[C@H]3C(=O)N[C@H](C(=O)N[C@H](C(=O)O)c4cc(O)cc(O)c4-c4cc3ccc4O)[C@H](O)c3ccc(c(Cl)c3)Oc3cc2cc(c3O[C@@H]2O[C@H](CO)[C@@H](O)[C@H](O)[C@H]2O[C@H]2C[C@](C)(N)[C@H](O)[C@H](C)O2)Oc2ccc(cc2Cl)[C@H]1O — MIC (MRSA): 0.5 µg/mL
[H]/N=C(/N)N[C@H]1[C@H](O)[C@@H](O)[C@H](O[C@@H]2O[C@@H](C)[C@](O)(C=O)[C@H]2O[C@@H]2O[C@@H](CO)[C@H](O)[C@@H](O)[C@@H]2NC)[C@@H](N/C(N)=N\[H])[C@@H]1O — MIC (broth dilution; ATCC6538): 15 µg/mL
COc1c(N2C[C@@H]3CCCN[C@@H]3C2)c(F)cc2c(=O)c(C(=O)O)cn(C3CC3)c12 — MIC (agar dilution; ATCC43300): 0.5 µg/mL
CC(=O)C1=NN(c2ccccc2)C(=C(C#N)C(=O)c2ccc(Nc3cnccn3)cc2)S1 — MIC (broth dilution; ATCC25923): 50 µg/mL
C[C@@H](O)[C@H]1C(=O)N2C(C(=O)O)=C(S[C@@H]3CN[C@H](C(=O)N(C)C)C3)[C@H](C)[C@H]12 — MIC (ATCC29213 MSSA; drug-resistant strain): 0.06 µg/mL
CN(C)[C@@H]1C(O)=C(C(N)=O)C(=O)[C@@]2(O)C(O)=C3C(=O)c4c(O)cccc4[C@@](C)(O)[C@H]3C[C@@H]12 — MIC (broth dilution; ATCC25923; 16 h): 3.1 µM
CC1(C)S[C@@H]2[C@H](NC(=O)[C@H](N)c3ccc(O)cc3)C(=O)N2[C@H]1C(=O)O — MIC (broth dilution; ATCCBAA44 BAA44): 64 µg/mL
CC(=O)NC[C@H]1CN(c2ccc(N3CCOCC3)c(F)c2)C(=O)O1 — MIC (agar dilution; ATCC25923): 1 µg/mL
O=C(O)c1cn(C2CC2)c2cc(N3CCNCC3)c(F)cc2c1=O — MIC (broth dilution; ATCC33591 MRSA): 0.5 µg/mL
COc1cc2cc(CNCCC3CCN(C4CCCC4)CC3)c(SCc3ccccc3)nc2c(OC)c1OC — MIC (broth dilution): > 128 µg/mL
COc1ccc(N2N=C(C(=O)c3ccc(Nc4cnccn4)cc3)SC2=C(C#N)C#N)cc1 — MIC (broth dilution; ATCC25923): 3.12 µg/mL
c1ccc(CSc2nc3ccccc3cc2CNCc2ccc(CN3CCCC3)cc2)cc1 — MIC (broth dilution): 64 µg/mL
CN[C@H](CC(C)C)C(=O)N[C@H]1C(=O)N[C@@H](CC(N)=O)C(=O)N[C@H]2C(=O)N[C@H]3C(=O)N[C@H](C(=O)N[C@H](C(=O)O)c4cc(O)cc(O)c4-c4cc3ccc4O)[C@H](O)c3ccc(c(Cl)c3)Oc3cc2cc(c3O[C@@H]2O[C@H](CO)[C@@H](O)[C@H](O)[C@H]2O[C@H]2C[C@](C)(N)[C@H](O)[C@H](C)O2)Oc2ccc(cc2Cl)[C@H]1O — MIC (broth dilution; ATCCBAA44 BAA44): 1 µg/mL
Cc1ccc2[nH]nc(-c3nnc(Nc4ccc(Cl)c(Br)c4)s3)c2c1 — MIC (ATCC29213): 204 µg/mL
[H]/N=C(\N/C(=N/[H])NCCCCCCNC(=N)NC(=N)Nc1ccc(Cl)cc1)Nc1ccc(Cl)cc1 — MIC (MSSA): 0.5 µM
Cc1ccc2[nH]nc(-c3nnc(Nc4ccc([N+](=O)[O-])cc4)s3)c2c1 — MIC (ATCC29213): 37.4 µg/mL
CC(=O)NC[C@H]1CN(c2ccc(N3CCOCC3)c(F)c2)C(=O)O1 — MIC (broth dilution; ATCC29213): 1 µg/mL
N#CC(C#N)=C1SC(C(=O)c2ccc(Nc3cnccn3)cc2)=NN1c1ccccc1 — MIC (broth dilution; ATCC25923): 50 µg/mL
CN[C@H](CC(C)C)C(=O)N[C@H]1C(=O)N[C@@H](CC(N)=O)C(=O)N[C@H]2C(=O)N[C@H]3C(=O)N[C@H](C(=O)N[C@H](C(=O)O)c4cc(O)cc(O)c4-c4cc3ccc4O)[C@H](O)c3ccc(c(Cl)c3)Oc3cc2cc(c3O[C@@H]2O[C@H](CO)[C@@H](O)[C@H](O)[C@H]2O[C@H]2C[C@](C)(N)[C@H](O)[C@H](C)O2)Oc2ccc(cc2Cl)[C@H]1O — MIC (broth dilution; ATCC29213): 0.67 µM
CC[C@H]1OC(=O)[C@H](C)[C@@H](O[C@H]2C[C@@](C)(OC)[C@@H](O)[C@H](C)O2)[C@H](C)[C@@H](O[C@@H]2O[C@H](C)C[C@H](N(C)C)[C@H]2O)[C@](C)(O)C[C@@H](C)C(=O)[C@H](C)[C@@H](O)[C@]1(C)O — MIC (broth dilution; USA300): > 64 µg/mL
Brc1ccc2nc(SCc3ccccc3)c(CNCc3ccc(CN4CCCC4)cc3)cc2c1 — MIC (broth dilution): 32 µg/mL
N[C@@H](Cc1c[nH]c2ccc(Cl)cc12)C(=O)O — MIC (NEWMAN; 18 h): 200 µM
CC1(C)S[C@@H]2[C@H](NC(=O)[C@H](N)c3ccccc3)C(=O)N2[C@H]1C(=O)O — MIC (agar dilution; ATCC43300): > 128 µg/mL
CN[C@H](CC(C)C)C(=O)N[C@H]1C(=O)N[C@@H](CC(N)=O)C(=O)N[C@H]2C(=O)N[C@H]3C(=O)N[C@H](C(=O)N[C@H](C(=O)O)c4cc(O)cc(O)c4-c4cc3ccc4O)[C@H](O[C@H]3C[C@](C)(N)[C@@H](O)[C@H](C)O3)c3ccc(c(Cl)c3)Oc3cc2cc(c3O[C@@H]2O[C@H](CO)[C@@H](O)[C@H](O)[C@H]2O[C@H]2C[C@](C)(NCc3ccc(-c4ccc(Cl)cc4)cc3)[C@@H](O)[C@H](C)O2)Oc2ccc(cc2Cl)[C@H]1O — MIC (broth dilution): 2 µM
c1ccc(CSc2nc3ccccc3cc2CNCc2ccc(N3CCCCC3)cc2)cc1 — MIC (broth dilution): > 128 µg/mL
CCC[C@@H]1C[C@@H](C(=O)N[C@@H]([C@H]2O[C@H](SC)[C@H](O)[C@@H](O)[C@H]2O)[C@@H](C)O)N(C)C1 — MIC (broth dilution; ATCCBAA44 BAA44): > 64 µg/mL
Cc1ccc2[nH]nc(-c3nnc(Nc4ccc(Cl)cc4)s3)c2c1 — MIC (ATCC29213): 44.5 µg/mL
C=C[C@]1(C)C[C@@H](OC(=O)CS[C@@H]2C[C@H]3CC[C@@H](C2)N3C)[C@]2(C)[C@H](C)CC[C@]3(CCC(=O)[C@H]32)[C@@H](C)[C@@H]1O — MIC (agar dilution; ATCC25923): 0.0312 µg/mL
CCN1CCC(CCNCc2cc3cc(Br)ccc3nc2SCc2ccccc2)CC1 — MIC (broth dilution): 32 µg/mL
CCCCCCC#Cc1cncc(-c2nnc(SCc3cc([N+](=O)[O-])cc([N+](=O)[O-])c3)n2CCCN)c1 — MIC (broth dilution; ATCC29213): 8 µg/mL
CCCCCCCCCCCC[N+](C)(C)Cc1ccccc1 — MIC (ATCC33591 MRSA; drug-resistant strain): 32 µM
CCCCCCC#Cc1cncc(-c2nnc(SCc3ccc([N+](=O)[O-])o3)n2CCCN)c1 — MIC (broth dilution; MRSA): > 64 µg/mL
N#CC(C#N)=C1SC(C(=O)c2ccc(Nc3cnccn3)cc2)=NN1c1ccc([N+](=O)[O-])cc1 — MIC (broth dilution; ATCC25923): 3.12 µg/mL
CCCCCCCCN=c1ccn(CCCCCCCCCCn2ccc(=NCCCCCCCC)cc2)cc1 — MIC (MRSA USA300; drug-resistant strain): 0.5 µM
